pIC50: −log10 of the molar value.
Columns and labels:
Type in all cases: ADME, cell-based
[1] = molecular target: T1, Broad substrate specificity ATP-binding cassette transporter ABCG2 (Homo sapiens, UniProt Q9UNQ0); assay: Inhibition of human BCRP expressed in MDCK2 cells assessed as reduction of [3H]E-sul substrate transport up to 100 uM by liquid scintillation counting; conditions: mdck-ii
T1 sequence (Q9UNQ0 whole entry): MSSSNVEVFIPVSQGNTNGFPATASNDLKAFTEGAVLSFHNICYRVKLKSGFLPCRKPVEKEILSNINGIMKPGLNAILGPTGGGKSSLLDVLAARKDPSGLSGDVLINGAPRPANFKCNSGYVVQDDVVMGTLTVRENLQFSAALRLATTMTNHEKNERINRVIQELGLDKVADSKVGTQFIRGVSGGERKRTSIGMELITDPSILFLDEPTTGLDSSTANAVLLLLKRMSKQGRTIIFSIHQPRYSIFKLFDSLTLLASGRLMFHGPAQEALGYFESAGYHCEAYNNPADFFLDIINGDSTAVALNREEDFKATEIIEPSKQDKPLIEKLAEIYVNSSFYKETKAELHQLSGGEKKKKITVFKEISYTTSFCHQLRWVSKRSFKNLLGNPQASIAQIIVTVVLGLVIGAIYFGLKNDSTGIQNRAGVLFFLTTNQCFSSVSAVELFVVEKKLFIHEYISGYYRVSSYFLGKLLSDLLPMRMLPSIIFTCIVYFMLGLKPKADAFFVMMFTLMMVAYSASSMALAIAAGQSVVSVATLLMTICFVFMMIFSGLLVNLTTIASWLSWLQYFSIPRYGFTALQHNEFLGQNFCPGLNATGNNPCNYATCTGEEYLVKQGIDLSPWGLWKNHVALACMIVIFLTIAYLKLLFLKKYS
Procedure, shortened: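 Membrane vesicles made from MDCKII cells expressing BCRP or MRP2, and from parental cells (1 μg/μL protein). Run in Tris-sucrose buffer, pH 7.4, with 10 mM MgCl2, creatine phosphokinase and ATP, or AMP as control. Substrates: 0.035 μM [3H]E-sul for BCRP, 2 min; 0.033 μM [3H]E217βG for MRP2, 5 min; both at 37 °C. Stopped ice-cold, filtered, and counted by scintillation.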

[2] = system: P-glycoprotein; assay: Permeability assessed as human P-glycoprotein-mediated transport across basolateral to apical side expressed in pig LLC-PK1 cells at 500 uM by liquid scintillation counting
[3] = Inhibition of human P-glycoprotein expressed in pig LLC-PK1 cells assessed as reduction of [3H]digoxin substrate transport by liquid scintillation counting
Procedure, shortened: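 P-gp-expressing and parental LLC-PK1 monolayers were grown on transwell inserts for 6–7 days to confluence and switched to serum-free M199 1 h before assay. [3H]digoxin was given apical-to-basal or basal-to-apical, with inhibitor in both chambers, at 37 °C, solvent ≤0.5%. Receiver samples were scintillation-counted and Papp taken from the linear phase. Results are % of control BtoA transport, mean ± S.D., n≥3.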

[4] = molecular target: T2, Solute carrier family 22 member 11 (Homo sapiens, UniProt Q9NSA0); assay: Inhibition of OAT4 (unknown origin) expressed in HEK293 cells assessed as reduction of [3H]E-sul substrate uptake at 100 uM by liquid scintillation counting; conditions: hek293, 100 µM
T2 sequence (Q9NSA0 whole entry): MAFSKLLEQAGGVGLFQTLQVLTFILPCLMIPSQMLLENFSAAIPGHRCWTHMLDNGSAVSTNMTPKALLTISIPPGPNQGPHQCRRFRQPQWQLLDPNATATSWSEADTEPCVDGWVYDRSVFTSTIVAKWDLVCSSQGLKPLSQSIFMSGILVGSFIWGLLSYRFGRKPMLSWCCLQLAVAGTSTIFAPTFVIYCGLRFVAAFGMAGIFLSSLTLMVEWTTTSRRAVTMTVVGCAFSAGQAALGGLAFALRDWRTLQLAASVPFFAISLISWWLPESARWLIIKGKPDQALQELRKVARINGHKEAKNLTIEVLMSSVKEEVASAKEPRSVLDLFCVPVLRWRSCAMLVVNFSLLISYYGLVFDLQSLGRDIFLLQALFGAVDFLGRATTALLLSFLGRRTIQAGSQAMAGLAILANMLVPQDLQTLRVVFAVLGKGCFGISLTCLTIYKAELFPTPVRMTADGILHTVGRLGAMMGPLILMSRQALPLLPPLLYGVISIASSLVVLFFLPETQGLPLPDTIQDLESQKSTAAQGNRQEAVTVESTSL
Procedure, shortened: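 HEK293 cells transiently transfected with OAT, OATP or OCT plasmid (FuGENE6; 24 h, then 24 h more with sodium butyrate), or stable OCTN1/OCTN2 lines; vector-transfected cells as control. Washed, preincubated 15–60 min at 37 °C in modified Krebs-Henseleit/25 mM HEPES buffer. Uptake of radiolabelled substrate, 100 µM inhibitor. Cells lysed in NaOH and counted by scintillation; counts normalised to medium radioactivity and Lowry protein; vector uptake subtracted.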

[5] = Permeability assessed as human P-glycoprotein-mediated transport across basolateral to apical side expressed in pig LLC-PK1 cells by measuring membrane permeability time by Transwell experiment/liquid scintillation counting
[6] = system: P-glycoprotein; assay: Permeability assessed as human P-glycoprotein-mediated transport across apical to basolateral side expressed in pig LLC-PK1 cells at 2 uM by liquid scintillation counting
[7] = system: P-glycoprotein; assay: Permeability assessed as human P-glycoprotein-mediated transport across basolateral to apical side expressed in pig LLC-PK1 cells at 2 uM by liquid scintillation counting
[8] = molecular target: T3, Organic anion transporter 3 (Homo sapiens, UniProt Q8TCC7); assay: Inhibition of OAT3 (unknown origin) expressed in HEK293 cells assessed as reduction of [3H]E-sul substrate uptake by liquid scintillation counting
T3 sequence (Q8TCC7 whole entry): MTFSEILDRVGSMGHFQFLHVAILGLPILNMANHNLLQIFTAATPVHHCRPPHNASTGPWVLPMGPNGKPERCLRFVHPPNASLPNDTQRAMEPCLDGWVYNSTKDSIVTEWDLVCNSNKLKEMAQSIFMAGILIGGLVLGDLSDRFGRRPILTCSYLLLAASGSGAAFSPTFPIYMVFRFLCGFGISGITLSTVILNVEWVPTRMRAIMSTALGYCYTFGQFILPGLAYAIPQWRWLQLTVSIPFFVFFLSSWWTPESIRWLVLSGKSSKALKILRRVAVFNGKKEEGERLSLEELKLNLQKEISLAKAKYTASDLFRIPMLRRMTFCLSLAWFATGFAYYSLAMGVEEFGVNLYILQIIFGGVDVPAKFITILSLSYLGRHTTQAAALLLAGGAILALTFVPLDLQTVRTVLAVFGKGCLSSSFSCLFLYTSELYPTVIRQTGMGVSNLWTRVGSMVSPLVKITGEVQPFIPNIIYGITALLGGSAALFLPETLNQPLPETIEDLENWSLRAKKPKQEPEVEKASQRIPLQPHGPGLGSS

[9] = system: P-glycoprotein; assay: Permeability assessed as human P-glycoprotein-mediated transport of apical to basolateral side in pig LLC-PK1 cells by measuring nontransporter-related passive membrane permeability by Transwell experiment/liquid scintillation counting; conditions: read-out: permeability

## CC#CCn1c(N2CCC[C@@H](N)C2)nc2c1c(=O)n(Cc1nc(C)c3ccccc3n1)c(=O)n2C [LINAGLIPTIN]
[1]
  inhibition (INH): 24.7%
[2]
  Papp B→A at 500 µM: 15.7 ×10⁻⁶ cm/s
[3]
  inhibition (INH): Dose-dependent effect
[4]
  inhibition (INH): 0%
[5]
  Time: 2.71 h
[6]
  Papp A→B at 2 µM: 4.21 ×10⁻⁶ cm/s
[7]
  Papp B→A at 2 µM: 39.4 ×10⁻⁶ cm/s
[8]
  pIC50: < 4.00
[9]
  Papp A→B: 27.3 ×10⁻⁶ cm/s
